According to the M2OR odorant receptor database:
Numbering of substitutions follows the chain as printed.

Experiments:
Settings in all cases: stereoisomer not certain
OR5M8 (Homo sapiens) = biological target: T1, OR5M8 (Homo sapiens) (UniProt Q8NGP6)
T1 sequence (whole entry): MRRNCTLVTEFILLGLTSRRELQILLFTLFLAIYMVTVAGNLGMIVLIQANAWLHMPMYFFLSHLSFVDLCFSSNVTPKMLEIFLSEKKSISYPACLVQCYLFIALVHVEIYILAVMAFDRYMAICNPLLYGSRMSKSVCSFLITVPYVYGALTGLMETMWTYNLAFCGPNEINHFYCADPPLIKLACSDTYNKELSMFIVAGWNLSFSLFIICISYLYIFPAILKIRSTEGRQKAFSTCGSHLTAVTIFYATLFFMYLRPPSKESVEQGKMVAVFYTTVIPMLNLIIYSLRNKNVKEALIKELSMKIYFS
How it was run: (§1)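 Transient luciferase assays in mammalian cell lines were common, though methods varied by source. The values come from published papers and their supplementary material, with extra details from the original authors when needed. Responsive refers to a measured signal the original authors judged statistically different from baseline, and non-responsive (inactive) to the remainder.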

OR5M9 (Homo sapiens) = biological target: T2, OR5M9 (Homo sapiens) (UniProt Q8NGP3)
T2 sequence (whole entry): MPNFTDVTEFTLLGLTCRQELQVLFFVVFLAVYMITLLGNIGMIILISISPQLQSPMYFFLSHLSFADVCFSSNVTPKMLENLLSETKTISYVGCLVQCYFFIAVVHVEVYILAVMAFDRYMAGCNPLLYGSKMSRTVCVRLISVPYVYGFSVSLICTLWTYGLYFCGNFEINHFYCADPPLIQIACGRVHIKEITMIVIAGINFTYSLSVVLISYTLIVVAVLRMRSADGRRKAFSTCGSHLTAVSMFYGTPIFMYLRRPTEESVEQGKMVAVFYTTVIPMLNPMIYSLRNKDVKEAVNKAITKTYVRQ
How it was run: as §1

OR5MA L2F C311H = system: T3, OR5MA L2F C311H
T3 sequence (whole entry): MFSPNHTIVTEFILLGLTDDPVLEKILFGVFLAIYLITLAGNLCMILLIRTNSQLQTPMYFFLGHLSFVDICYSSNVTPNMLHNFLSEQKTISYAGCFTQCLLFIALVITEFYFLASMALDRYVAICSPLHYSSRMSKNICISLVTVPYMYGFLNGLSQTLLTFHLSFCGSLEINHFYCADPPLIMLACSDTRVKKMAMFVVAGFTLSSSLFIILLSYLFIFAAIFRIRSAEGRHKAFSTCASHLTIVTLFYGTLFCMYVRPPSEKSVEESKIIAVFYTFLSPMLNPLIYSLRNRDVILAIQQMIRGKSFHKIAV
How it was run: as §1

OR5MA L2F Q54H C311H = system: T4, OR5MA L2F Q54H C311H
T4 sequence (whole entry): T3 sequence (whole entry) with Q54H
How it was run: as §1

OR5P2 (Homo sapiens) = biological target: T5, OR5P2 (Homo sapiens) (UniProt Q8WZ92)
T5 sequence (whole entry): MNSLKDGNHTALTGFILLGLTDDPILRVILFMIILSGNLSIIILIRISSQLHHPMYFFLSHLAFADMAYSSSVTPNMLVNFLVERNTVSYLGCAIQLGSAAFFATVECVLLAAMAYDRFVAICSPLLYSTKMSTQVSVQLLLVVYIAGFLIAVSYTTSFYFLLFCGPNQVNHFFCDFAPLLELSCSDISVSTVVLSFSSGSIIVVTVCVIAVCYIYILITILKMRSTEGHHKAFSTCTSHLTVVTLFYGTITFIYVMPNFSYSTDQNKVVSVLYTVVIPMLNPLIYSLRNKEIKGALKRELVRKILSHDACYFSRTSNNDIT
How it was run: as §1

OR5P3 (Homo sapiens) = biological target: T6, OR5P3 (Homo sapiens) (UniProt Q8WZ94)
T6 sequence (whole entry): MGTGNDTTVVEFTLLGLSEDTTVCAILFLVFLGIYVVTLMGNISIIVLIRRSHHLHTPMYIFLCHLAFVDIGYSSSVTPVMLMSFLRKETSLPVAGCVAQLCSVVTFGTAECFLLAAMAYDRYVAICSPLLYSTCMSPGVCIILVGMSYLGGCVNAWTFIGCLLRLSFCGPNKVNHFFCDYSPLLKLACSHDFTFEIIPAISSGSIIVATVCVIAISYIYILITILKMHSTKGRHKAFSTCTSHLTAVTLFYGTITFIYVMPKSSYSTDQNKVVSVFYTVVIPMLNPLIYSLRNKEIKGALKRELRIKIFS
How it was run: as §1

OR5P3 L301R = system: T7, OR5P3 L301R
T7 sequence (whole entry): T6 sequence (whole entry) with L301R
How it was run: as §1

OR5R1 C122R S128G F184L = system: T8, OR5R1 C122R S128G F184L
T8 sequence (whole entry): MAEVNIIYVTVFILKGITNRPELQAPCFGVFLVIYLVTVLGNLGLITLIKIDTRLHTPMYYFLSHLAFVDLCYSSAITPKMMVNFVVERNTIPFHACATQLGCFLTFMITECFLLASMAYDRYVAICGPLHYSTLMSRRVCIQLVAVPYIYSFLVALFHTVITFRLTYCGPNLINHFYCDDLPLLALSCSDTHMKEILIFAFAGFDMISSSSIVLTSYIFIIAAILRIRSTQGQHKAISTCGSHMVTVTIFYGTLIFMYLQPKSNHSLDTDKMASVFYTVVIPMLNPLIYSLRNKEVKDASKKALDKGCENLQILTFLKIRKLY
How it was run: as §1

OR5T1 (Homo sapiens) = biological target: T9, OR5T1 (Homo sapiens) (UniProt Q8NG75)
T9 sequence (whole entry): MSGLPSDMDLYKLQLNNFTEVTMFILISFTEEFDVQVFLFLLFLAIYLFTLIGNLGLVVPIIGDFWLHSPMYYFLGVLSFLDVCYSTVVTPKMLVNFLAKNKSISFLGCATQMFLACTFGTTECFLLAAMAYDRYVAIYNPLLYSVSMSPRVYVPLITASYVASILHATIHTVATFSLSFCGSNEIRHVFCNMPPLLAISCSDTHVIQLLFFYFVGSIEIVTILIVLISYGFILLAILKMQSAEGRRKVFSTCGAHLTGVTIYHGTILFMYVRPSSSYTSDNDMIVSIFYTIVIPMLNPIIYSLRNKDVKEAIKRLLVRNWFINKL
How it was run: as §1

OR5T2 (Homo sapiens) = biological target: T10, OR5T2 (Homo sapiens) (UniProt Q8NGG2)
T10 sequence (whole entry): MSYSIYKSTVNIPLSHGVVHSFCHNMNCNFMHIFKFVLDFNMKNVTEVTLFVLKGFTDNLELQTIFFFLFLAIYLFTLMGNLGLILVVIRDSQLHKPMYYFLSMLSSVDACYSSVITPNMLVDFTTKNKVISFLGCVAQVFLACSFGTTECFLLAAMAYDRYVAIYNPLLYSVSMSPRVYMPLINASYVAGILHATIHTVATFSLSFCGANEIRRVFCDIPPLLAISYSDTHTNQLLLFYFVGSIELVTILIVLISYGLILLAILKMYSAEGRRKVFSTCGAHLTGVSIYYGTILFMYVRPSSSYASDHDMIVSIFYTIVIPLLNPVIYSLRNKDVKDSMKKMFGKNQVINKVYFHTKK
How it was run: as §1

OR5T2 S4G = system: T11, OR5T2 S4G
T11 sequence (whole entry): T10 sequence (whole entry) with S4G
How it was run: as §1

OR5T3 (Homo sapiens) = biological target: T12, OR5T3 (Homo sapiens) (UniProt Q8NGG3)
T12 sequence (whole entry): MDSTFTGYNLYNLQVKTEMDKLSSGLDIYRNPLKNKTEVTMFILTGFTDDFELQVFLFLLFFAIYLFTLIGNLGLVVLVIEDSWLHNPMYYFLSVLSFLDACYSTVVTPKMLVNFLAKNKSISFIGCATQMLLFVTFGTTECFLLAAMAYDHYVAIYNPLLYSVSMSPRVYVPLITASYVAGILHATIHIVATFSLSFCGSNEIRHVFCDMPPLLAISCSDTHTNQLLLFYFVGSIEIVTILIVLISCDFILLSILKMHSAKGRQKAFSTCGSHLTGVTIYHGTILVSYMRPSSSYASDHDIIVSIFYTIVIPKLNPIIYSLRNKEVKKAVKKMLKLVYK
How it was run: as §1

OR5V1 (Homo sapiens) = biological target: T13, OR5V1 (Homo sapiens) (UniProt Q9UGF6)
T13 sequence (whole entry): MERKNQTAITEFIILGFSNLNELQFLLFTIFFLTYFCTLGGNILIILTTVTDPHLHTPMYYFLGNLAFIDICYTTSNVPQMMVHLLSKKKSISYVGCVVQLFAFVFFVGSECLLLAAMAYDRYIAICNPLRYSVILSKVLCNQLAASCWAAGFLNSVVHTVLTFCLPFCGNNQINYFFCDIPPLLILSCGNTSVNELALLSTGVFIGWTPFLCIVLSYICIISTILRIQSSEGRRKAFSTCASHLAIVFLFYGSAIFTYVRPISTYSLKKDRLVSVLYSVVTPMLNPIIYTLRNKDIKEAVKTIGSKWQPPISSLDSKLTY
How it was run: as §1

OR5W2 (Homo sapiens) = biological target: T14, OR5W2 (Homo sapiens) (UniProt Q8NH69)
T14 sequence (whole entry): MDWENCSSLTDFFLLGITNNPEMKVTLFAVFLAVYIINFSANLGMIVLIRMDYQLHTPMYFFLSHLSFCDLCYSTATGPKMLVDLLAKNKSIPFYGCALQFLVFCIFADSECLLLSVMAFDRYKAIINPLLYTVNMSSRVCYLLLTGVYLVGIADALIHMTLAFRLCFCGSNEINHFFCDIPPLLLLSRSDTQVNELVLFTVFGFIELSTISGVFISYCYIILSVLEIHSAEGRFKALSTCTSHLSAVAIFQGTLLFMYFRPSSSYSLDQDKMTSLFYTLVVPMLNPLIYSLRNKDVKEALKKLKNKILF
How it was run: as §1

OR5W2 R189C = system: T15, OR5W2 R189C
T15 sequence (whole entry): T14 sequence (whole entry) with R189C
How it was run: as §1

OR6A2 (Homo sapiens) = biological target: T16, OR6A2 (Homo sapiens) (UniProt O95222)
T16 sequence (whole entry): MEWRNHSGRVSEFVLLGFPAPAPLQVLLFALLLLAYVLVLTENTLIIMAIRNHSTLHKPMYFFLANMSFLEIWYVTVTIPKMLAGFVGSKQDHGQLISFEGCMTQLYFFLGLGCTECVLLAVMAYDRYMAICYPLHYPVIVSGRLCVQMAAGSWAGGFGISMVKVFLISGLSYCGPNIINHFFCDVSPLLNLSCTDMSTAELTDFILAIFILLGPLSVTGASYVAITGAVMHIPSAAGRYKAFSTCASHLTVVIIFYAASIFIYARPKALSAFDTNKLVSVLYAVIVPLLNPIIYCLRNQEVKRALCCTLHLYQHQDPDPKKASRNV
How it was run: as §1

OR6A2 I50V = system: T17, OR6A2 I50V
T17 sequence (whole entry): T16 sequence (whole entry) with I50V
How it was run: as §1

OR6B1 (Homo sapiens) = biological target: T18, OR6B1 (Homo sapiens) (UniProt O95007)
T18 sequence (whole entry): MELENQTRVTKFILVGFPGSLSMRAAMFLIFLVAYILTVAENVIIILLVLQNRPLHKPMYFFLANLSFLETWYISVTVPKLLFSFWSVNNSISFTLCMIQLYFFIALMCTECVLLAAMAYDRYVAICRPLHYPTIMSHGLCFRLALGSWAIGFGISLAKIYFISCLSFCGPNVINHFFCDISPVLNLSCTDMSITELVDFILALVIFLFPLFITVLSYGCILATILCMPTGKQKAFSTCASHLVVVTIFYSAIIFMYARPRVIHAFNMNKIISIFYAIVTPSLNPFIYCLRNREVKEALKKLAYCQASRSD
How it was run: as §1

OR6B2 (Homo sapiens) = biological target: T19, OR6B2 (Homo sapiens) (UniProt Q6IFH4)
T19 sequence (whole entry): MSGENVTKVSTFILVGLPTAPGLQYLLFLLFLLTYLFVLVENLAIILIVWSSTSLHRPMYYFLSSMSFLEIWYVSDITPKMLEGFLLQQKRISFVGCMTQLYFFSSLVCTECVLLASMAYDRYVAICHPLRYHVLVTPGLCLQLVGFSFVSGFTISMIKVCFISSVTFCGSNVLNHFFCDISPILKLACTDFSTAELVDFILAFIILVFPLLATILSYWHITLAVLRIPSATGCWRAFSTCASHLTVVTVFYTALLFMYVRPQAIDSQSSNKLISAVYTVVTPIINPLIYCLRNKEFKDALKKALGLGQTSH
How it was run: as §1

OR6B2 R122C C179R = system: T20, OR6B2 R122C C179R
T20 sequence (whole entry): T19 sequence (whole entry) with R122C, C179R
How it was run: as §1

Measured: odorant receptor agonist call;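 also: active if original authors judged signal statistically different from baseline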

CC1=C(O)C(=O)OC1C (stereo not given)
inactive: all assays above

CCCC(S)CCOC(C)=O (stereo not given)
inactive: all assays above

CC1=NC(C)C(C)S1 (stereo not given)
inactive: all assays above

CC1=C(O)C(=O)C(C)O1 (stereo not given)
inactive: all assays above
